Published values collected from several papers.
Protocols differ between the studies behind these lines.
Target: Ephrin type-A receptor 5 (EPHA5, Homo sapiens, UniProt P54756)
Tested at: 1 µM

observed | method | remaining binding [%] | Compound
binding |  | 100 | N[C@H]1CCN(c2nccc(-c3cnn4ncccc34)n2)C1
cell-free assay | competition with immobilised ligand | 88 | CNCc1ccccc1-c1csc([C@@H](C)Nc2nc(C)nc3cc(OC)c(OC)cc23)c1
binding | competition with immobilised ligand | 99 | O=C(NCCCN1CCOCC1)c1ccc(Nc2ncc(Cl)c(-c3ccc(Cl)s3)n2)cc1
binding | competition with immobilised ligand | 100 | O=C(NCC1CCOCC1)c1n[nH]cc1NC(=O)c1c(F)cccc1F
binding |  | 100 | CC1CCCN1c1nccc(-c2cnn3ncccc23)n1 (centres unmarked)
binding | competition with immobilised ligand | 100 | COc1cnc(Nc2cccc(S(N)(=O)=O)c2)nc1N1CCN(c2ccccc2)C(=O)C1
binding | competition with immobilised ligand | 100 | CCN1CCN(Cc2ccc(C(=O)Nc3ccc(C)c(Oc4ccc5c(c4)CC(=O)N5)c3)cc2C(F)(F)F)CC1
binding |  | 100 | CN(C)c1nccc(-c2cnn3ncccc23)n1
binding | competition with immobilised ligand | 88 | O=C(NCCCN1CCOCC1)c1ccc(Nc2nccc(-c3cc4ccccc4s3)n2)cc1
cell-free assay | competition with immobilised ligand | 96 | C[C@H](c1cccc(C#N)c1)n1cc(Cl)cc(C(N)=O)c1=N
binding |  | 100 | F[C@@H]1CCN(c2nccc(-c3cnn4ncccc34)n2)C1
binding | competition with immobilised ligand | 97 | Nc1ncc2c(n1)-c1c([nH]c3ccc(C#CC4CC4)cc13)CCCC2
cell-free assay | competition with immobilised ligand | 100 | CC(=O)Nc1c(C(C)=O)c(=O)n(C)c2nc(-c3ccc(Cl)cc3Cl)c(-c3ccc(Cl)cc3)cc12
binding |  | 100 | Cc1cnn2ncc(-c3ccnc(N(C)C)n3)c2c1
cell-free assay | competition with immobilised ligand | 64 | CCC(=N\O)/C(C)=C/c1ccc(F)cc1
binding | competition with immobilised ligand | 74 | Cc1cnc(Nc2ccc(C(=O)N3CCC(N4CCCC4)CC3)cc2)nc1-c1cc2ccccc2s1
cell-free assay | competition with immobilised ligand | 98.5 | COc1cccc(CNC(=O)c2nc3scc(COCc4ccc(C(=O)O)cc4)c3c(=O)[nH]2)c1
binding |  | 100 | CN(c1nccc(-c2cnn3ncccc23)n1)C1CC1
cell-free assay | competition with immobilised ligand | 100 | Cc1nc(Cc2cccc(C(F)(F)F)c2)sc1-c1ccc(C(N)=O)nc1
binding | competition with immobilised ligand | 100 | COc1cnc(Nc2cccc(S(N)(=O)=O)c2)nc1N1CCN(c2ccccc2)CC1
